Consider 18 compounds from ChEMBL document CHEMBL1126881, “3-Nitro-3,4-dihydro-2(1H)-quinolones. Excitatory amino acid antagonists acting at glycine-site NMDA and (RS)-alpha-amino-3-hydroxy-5-methyl-4-isoxazolepropionic acid receptors” (J Med Chem, 1993).

Molecules are shown by their SMILES. Some results are limits rather than exact numbers.

Data set [1] relates to Mus musculus. Kind of data set: In vivo evaluation to protect DBA/2 mice against audiogenic seizure ip 30 min prior to noise stimulation. It counts as functional. The method, boiled down: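 DBA/2 mice dosed intraperitoneally 30 min before noise stimulation and scored for protection against audiogenic seizure. Results are reported as ED50 (mg/kg) or as number protected/number tested at a single dose (50, 75 or 100 mg/kg, groups of 8).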

Data set [2] concerns the target Glutamate receptor ionotropic, NMDA 1 (Rattus norvegicus, UniProt P35439). The experiment in a line: Binding affinity towards NMDA receptor to displace [3H]L-689,560 from rat cortical membranes.
The species entered for data set [3] is Rattus norvegicus. Kind of data set: In vitro evaluation to antagonize NMDA responses in rat cortical slice preparation. The format is functional. The gist of the method: (§1)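 Rat cortical slice preparation. Apparent Kb was calculated from the rightward shift of the agonist (NMDA or AMPA) concentration-response curve produced by the antagonist. Values are means of three determinations.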

The species entered for data set [4] is Rattus norvegicus. The experiment in a line: In vitro evaluation to antagonize AMPA responses in rat cortical slice preparation. It counts as functional. The method, boiled down: as §1
Data set [5] in a line: pKa value was determined; Value ranges from 5-6. It counts as physicochemical.
Data set [6] concerns Mus musculus. Kind of data set: In vivo evaluation to protect DBA/2 mice against audiogenic seizure at 75 mg/kg ip 30 min prior to noise stimulation; 2 out of 8 mouse effected. It counts as functional. Particulars: route intraperitoneal.
Data set [7] is described as follows: pKa value was determined. The format is physicochemical.
Data set [8] has as its system Mus musculus. Kind of data set: In vivo evaluation to protect DBA/2 mice against audiogenic seizure at 100 mg/kg ip 30 min prior to noise stimulation; 0 out of 8 mouse effected. The format is functional. Particulars: route intraperitoneal.
Data set [9] has as its system Mus musculus. The experiment in a line: In vivo evaluation to protect DBA/2 mice against audiogenic seizure at 50 mg/kg ip 30 min prior to noise stimulation; 0 out of 8 mouse effected. It counts as functional. Particulars: route intraperitoneal.

A word on the ED50: it is the dose at which the effect has come halfway, by size or by number of responders. Low readings indicate an effect at a small dose, high ones a need for a large dose. Broadly, the IC50 is the midpoint of a concentration-inhibition curve. A low value points to higher potency. Regarding `O=C1Nc2cc(Cl)ccc2CC1[N+](=O)[O-]` (stereo not given), it took a dose of 13.2 mg/kg to reach the 50% effect level in the data set on Mus musculus [1] (ED50). For the same compound, the IC50 in data set [2] amounted to 0.414 µM. Besides, the results for the Kb in the data set filed under Rattus norvegicus [3] and in the data set filed under Rattus norvegicus [4] were 6.7 µM and 9.2 µM, respectively.

`COC(=O)Cc1c(C(=O)OC)c(O)nc2cc(Cl)ccc12`: the IC50 in [2] is over 100 µM.

Regarding `CCOC(=O)CC1c2ccc(Cl)cc2NC(=O)C1[N+](=O)[O-]` (stereo not given), the half-inhibitory concentration (IC50) in data set [2] is 2.23 µM. The compound also yielded a Kb in the data set filed under Rattus norvegicus [3] of 8.1 µM.

As a reminder, the pKa is the negative logarithm of the acid dissociation constant. Read a low pKa as a stronger acid or weaker base. Regarding `COC(=O)CC1c2ccc(Cl)cc2NC(=O)C1[N+](=O)[O-]` (stereo not given), the pKa in [5] is about 5. For the same compound, in the data set with Mus musculus [6], the Protected is reported as 2. The same compound came in with a half-inhibitory concentration (IC50) in data set [2] of 1.32 µM. The values for the Kb in the data set filed under Rattus norvegicus [3] and in the data set filed under Rattus norvegicus [4] were 7 µM and 139 µM, respectively.

Consider `COC(=O)CC1c2ccc(Cl)cc2NC(=O)C1S(=O)(=O)c1ccccc1` (stereo not given), for which, in data set [7], the pKa was 10.8. Further, the half-inhibitory concentration (IC50) in data set [2] was over 100 µM.

Consider `O=C(CC1c2ccc(Cl)cc2NC(=O)C1[N+](=O)[O-])NCc1ccccc1` (stereo not given), for which the Protected with Mus musculus [8] came to 0. In addition, the IC50 in [2] is 2.53 µM.

Compound `CN(C)C(=O)CC1c2ccc(Cl)cc2NC(=O)C1[N+](=O)[O-]` (stereo not given) yielded a Protected in the data set with Mus musculus [8] of 0. The compound further came in with a Kb in the data set filed under Rattus norvegicus [3] of 22.2 µM.

The compound `CNC(=O)CC1c2ccc(Cl)cc2NC(=O)C1[N+](=O)[O-]` (stereo not given) gave an IC50 in data set [2] of 12.4 µM. The compound also gave a Kb in the data set filed under Rattus norvegicus [3] of over 30.

`CN(C(=O)CC1c2ccc(Cl)cc2NC(=O)C1[N+](=O)[O-])c1ccccc1` (stereo not given) gave a Protected in the data set on Mus musculus [9] of 0. The compound also had an IC50 in data set [2] of 1.84 µM. This compound also showed a Kb in the data set listed under Rattus norvegicus [3] of over 10 µM.

In turn, `COC(=O)CC1c2ccccc2NC(=O)C1[N+](=O)[O-]` (stereo not given) gave a concentration for half-maximal inhibition (IC50) in data set [2] of 28.6 µM.

Turning to `COC(=O)CC1c2ccc(Cl)cc2NC(=O)C1S(=O)(=O)c1ccc([N+](=O)[O-])cc1` (stereo not given), the pKa in data set [7] was determined as 9.9. For the same compound, the IC50 in data set [2] is over 100 µM.

Take `COC(=O)CC1c2ccc(Cl)cc2NC(=O)C1C(=O)OC` (stereo not given): the pKa in [7] was over 11. For the same compound, in [2], the half-inhibitory concentration (IC50) is over 100 µM.

Compound `COC(=O)CC1c2ccc(Cl)cc2NC(=O)C1C(=O)c1ccccc1` (stereo not given) displayed a pKa in [7] of about 9. Besides, the IC50 in [2] is over 100 µM.

With `Cc1noc(CC2c3ccc(Cl)cc3NC(=O)C2[N+](=O)[O-])n1` (stereo not given), the Protected with Mus musculus [8] came out at 0. Besides, the concentration for half-maximal inhibition (IC50) in data set [2] is 5.59 µM. In the data set filed under Rattus norvegicus [3], the Kb was determined as 25.9 µM.

The compound `COC(=O)CC1c2ccc(Cl)cc2NC(=O)C1C#N` (stereo not given) had a pKa in data set [7] of 10.2. Further, the IC50 in data set [2] amounted to 12 µM.

Regarding `COC(=O)CC1CC(=O)Nc2cc(Cl)ccc21` (stereo not given), in data set [2], the IC50 was over 100 µM.

With `COC(=O)CC1c2ccc(Cl)cc2NC(=O)C1S(C)(=O)=O` (stereo not given), the pKa in [7] is over 11. Also, the IC50 in [2] was over 100 µM.

On to `O=C(CC1c2ccc(Cl)cc2NC(=O)C1[N+](=O)[O-])Nc1ccccc1` (stereo not given), for which, in data set [2], the IC50 amounted to 7.43 µM. The same compound returned a Kb in the data set listed under Rattus norvegicus [3] of over 10 µM.
